Screening data: PubChem BioAssay, Broad Institute
T cruzi growth-1 = blocks T. cruzi growth in NIH3T3 culture. 77,000 compounds, 5.9% hits. inhibition, % at 8.34 µM. T. cruzi beta-gal in NIH3T3, GalScreen luminescence, 90 h;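 active means mean inhibition above about 93%, with at least 55% of replicates each passing it, limit read from the data, passing the limit was not always enough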
IDH1 R132H inh = IDH1 R132H (human) inhibition | AID 624101 | O75874 | inhibition, % at 10 µM | 70,000 compounds, 0.18% hits | IDH1 R132H reductase, diaphorase/resazurin fluorescence, 60 min; in the data active means inhibition above about 34%;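 further: 0% = DMSO and 100% = no enzyme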
KDM4C inh = KDM4C (human) demethylase inhibition | GST-KDM4C 2-372, H3K9me3 peptide, LANCE TR-FRET | Q9H3R0 | inhibition, % at 12.5 µM | AID 720574 | 96,000 compounds, 0.15% hits;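 active means mean replicate inhibition above about 25%, with at least 55% of replicates also reaching it, limit read from the data, passing the limit was not always enough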
Target sequence (Q9H3R0 2-372 limits assumed): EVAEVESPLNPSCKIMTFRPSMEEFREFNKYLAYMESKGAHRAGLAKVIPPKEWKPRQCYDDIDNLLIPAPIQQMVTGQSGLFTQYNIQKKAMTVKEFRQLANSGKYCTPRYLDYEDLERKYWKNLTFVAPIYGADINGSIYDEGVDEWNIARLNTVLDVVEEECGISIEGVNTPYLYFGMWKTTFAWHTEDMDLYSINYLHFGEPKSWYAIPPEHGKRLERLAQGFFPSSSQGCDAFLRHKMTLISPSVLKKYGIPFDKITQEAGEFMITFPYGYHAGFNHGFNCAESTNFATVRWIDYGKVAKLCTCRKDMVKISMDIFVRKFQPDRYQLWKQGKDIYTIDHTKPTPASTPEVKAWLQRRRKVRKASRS
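Test system: N-terminal GST-fused human GASC-1 (KDM4C) fragment, residues 2-372; quantity: GASC-1 enzyme at 10 nM final in reaction; dosing: single dose; schedule: 30 min demethylation and 1 h detection at room temperature; signal: LANCE TR-FRET, excitation 340 nm, emissions 618 and 671 nm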
T cruzi growth-2 = inhibitors of T. cruzi proliferation; 5,600 compounds, 72% hits; inhibition, % at 8.35 µM; shares compounds with T cruzi growth-1; T. cruzi beta-gal in NIH3T3, GalScreen luminescence, 90 h;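 active means mean replicate inhibition above about 95% and at least 55% of replicates individually reaching it, limit read from the data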
T cruzi growth-3 = Trypanosoma cruzi proliferation inhibition; T. cruzi beta-gal in NIH3T3, GalScreen luminescence, 90 h; 5,600 compounds, 21% hits; AID 651740; shares compounds with T cruzi growth-1; inhibition, % at 2.09 µM;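 active means mean inhibition above about 95%, with at least 55% of replicates also reaching it, limit read from the data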;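 further: plate controls were neutral control median for no effect and positive control median for full effect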
NIH3T3 tox = NIH/3T3 (mouse) viability loss; shares compounds with T cruzi growth-1; NIH/3T3 viability, CellTiter-Glo ATP luminescence, 90 h; cytotoxicity (signal decrease), % at 8.35 µM; 5,600 compounds, 14% hits; AID 651742;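 active means mean signal decrease across replicates above about 35% based on untreated-well scatter, with enough replicates individually passing, limit read from the data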;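 further: 0% = median of neutral control wells and 100% = median of positive control wells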
3T3 cytotox 2 = NIH/3T3 (mouse) viability loss; shares compounds with T cruzi growth-1; AID 651744; 5,600 compounds, 56% hits; NIH/3T3 viability, CellTiter-Glo ATP luminescence, 90 h; inhibition, % at 24.9 µM;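 active means mean loss of cell viability signal at or above a set limit, and enough replicates individually reaching it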;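 further: 0% = median of neutral control wells and 100% = median of positive control wells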
Starred values were filed as active, the others as inactive; ? = inconclusive; . = not tested or not shown. Shown is part of a subset that was picked to be rich in hits.

SMILES | T cruzi growth-1 | IDH1 R132H inh | KDM4C inh | T cruzi growth-2 | T cruzi growth-3 | NIH3T3 tox | 3T3 cytotox 2
COc1cc(/C=C/C(=O)NCCSc2c[nH]c3ccccc23)cc(OC)c1OC | . | -5.6 | . | . | . | . | .
O=C1NC(=O)C(C(CC(=O)c2ccccc2)c2ccccc2Br)C(=O)N1 (centres undefined) | . | 0.2 | . | . | . | . | .
CNC[C@H]1Oc2cc(C#Cc3cccc(F)c3)ccc2S(=O)(=O)N([C@@H](C)CO)C[C@@H]1C | 85.5 | -0.4 | -4.6 | . | . | . | .
COc1ccccc1C#Cc1ccc2c(c1)O[C@@H](CN(C)Cc1ccccc1)[C@@H](C)CN([C@@H](C)CO)S2(=O)=O | 122.2* | 0.1 | 1.6 | 103.9* | 105.9* | -18.7 | 7.3
O=C(CCCCCC(=O)Nc1ccccc1O)N/N=C/c1cccnc1 | . | -0.2 | . | . | . | . | .
O=C(Nc1cccc(F)c1)N1CCCCN2[C@@H](CO)[C@@H](c3ccc(C#CC4CC4)cc3)[C@@H]2C1 | 70.1 | . | -2.4 | . | . | . | .
CC(=O)N(C)C[C@H]1OCc2ccccc2-c2c(n(C)c3ccccc23)C(=O)N([C@@H](C)CO)C[C@H]1C | -24.4 | -0.5 | -0.3 | . | . | . | .
CCC(=O)N1CCCCN2[C@@H](CO)[C@H](c3ccc(-c4cccc(C(=O)N(C)C)c4)cc3)[C@@H]2C1 | 99.7* | . | -0.3 | 96.4* | 83.8 | 4.4 | 20.7
C[C@H]1CN([C@@H](C)CO)S(=O)(=O)c2ccc(C3=CCCCC3)cc2O[C@@H]1CN(C)C(=O)Cc1ccccc1 | 79.2 | 0.0 | -2.5 | . | . | . | .
COc1ccc(S(=O)(=O)Nc2ccc3c(c2)C(=O)N([C@@H](C)CO)C[C@H](C)[C@H](CN(C)S(=O)(=O)c2ccc(Cl)cc2)OCCCC[C@@H](C)O3)cc1 | 98.8* | . | -2.1 | 103.8* | 84.3 | 9.7 | -22.9
COc1ccccc1-c1ccc([C@H]2[C@H](CO)N3CCCCN(C(=O)CN4CCOCC4)C[C@@H]23)cc1 | 100.3* | . | 0.6 | 78.5 | 40.1 | 19.1 | 30.6*
CCN(CC(=O)Nc1cccc(F)c1)S(=O)(=O)c1ccc(C)cc1 | . | 0.4 | . | . | . | . | .
C[C@H]1CN([C@@H](C)CO)C(=O)c2cc(-c3cncnc3)cnc2O[C@H]1CN(C)C(=O)CN1CCOCC1 | . | 0.1 | 1.7 | . | . | . | .
COCCNC(=O)C[C@@H]1C[C@H]2c3cc(N(C)C)ccc3O[C@H]2[C@@H](CO)O1 | . | -1.9 | ? | . | . | . | .
C[C@@H]1CCCCO[C@H](CN(C)S(=O)(=O)c2ccccc2)[C@@H](C)CN([C@@H](C)CO)C(=O)c2cc(NC(=O)CCCN(C)C)ccc2O1 | 20.4 | -0.8 | 2.9 | . | . | . | .
C[C@@H]1CN([C@H](C)CO)S(=O)(=O)c2ccc(C#CC3CCCC3)cc2O[C@@H]1CN(C)C(=O)C1CC1 | -93.7 | -3.4 | 0.0 | . | . | . | .
CC(C)NC(=O)Nc1ccc2c(c1)C(=O)N([C@@H](C)CO)C[C@H](C)[C@H](CN(C)C(=O)Nc1ccccc1)OCCCC[C@H](C)O2 | 100.3* | 1.5 | -0.1 | 80.3 | 49.9 | 13.3 | -3.7
O=S(=O)(NC[C@@H]1N[C@@H](CO)[C@@H]1c1ccccc1)c1ccccc1 | 60.9 | . | 2.1 | . | . | . | .
COc1ccc(CN(C)C[C@H]2Oc3ccc(NS(=O)(=O)c4ccc(OC)cc4)cc3CC(=O)N([C@H](C)CO)C[C@H]2C)cc1 | 83.7 | . | -0.2 | . | . | . | .
CC(C)NC(=O)N1CCCCN2[C@H](CO)[C@@H](c3ccc(C#Cc4ccccc4)cc3)[C@H]2C1 | 103.2* | . | -1.8 | 100.9* | 71.9 | 22.8 | 102.3*
COc1cccc(-c2ccc([C@H]3[C@@H](C#N)N(C(=O)Cc4ccccc4)[C@@H]3CO)cc2)c1 | 97.3* | . | -4.5 | 109.6* | 66.8 | 16.9 | 42.9*
C[C@@H]1CN([C@@H](C)CO)C(=O)c2cc(NS(=O)(=O)c3ccccc3)ccc2O[C@@H](C)CCCCO[C@@H]1CN(C)CC1CCCCC1 | 88.7 | . | -0.7 | . | . | . | .
CO[C@H](CN(C)S(=O)(=O)c1cccc(Cl)c1)[C@@H](C)CN([C@H](C)CO)S(=O)(=O)c1cccc(Cl)c1 | 118.0* | -0.7 | 0.4 | 42.9 | 9.0 | 22.7 | 69.4*
C[C@@H]1CCCCO[C@@H](CN(C)C(=O)Nc2ccc(C(F)(F)F)cc2)[C@H](C)CN([C@@H](C)CO)C(=O)c2cc(NC(=O)Nc3ccc(C(F)(F)F)cc3)ccc2O1 | 115.7* | -2.4 | -0.7 | 99.0* | 113.0* | -17.4 | -25.0
C[C@@H]1CN([C@@H](C)CO)C(=O)c2cc(NC(=O)Cc3cn(C)c4ccccc34)ccc2O[C@@H]1CN(C)Cc1ccc(Oc2ccccc2)cc1 | 93.3* | 0.2 | 15.7 | 96.0* | ? | 30.2 | 75.6*
